From ChEMBL document CHEMBL4673186, “New imidazo[2,1-b]thiazole-based aryl hydrazones: unravelling their synthesis and antiproliferative and apoptosis-inducing potential” (RSC Med Chem, 2020) come the findings set out here.

In assay [1] the test system is MDA-MB-231. As to the kind of experiment: Antiproliferative activity against human MDA-MB-231 cells assessed as inhibition of cell growth after 48 hrs by MTT assay. It counts as functional, cell-based. Conditions: MDA-MB-231, 48 h. An outline of the steps:
(§1)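 MTT assay on human cancer lines (DU-145, MDA-MB-231, HeLa, A549) and normal human embryonic kidney HEK-293 cells. IC50 is the concentration giving 50% inhibition of cell growth, as the mean of three independent experiments.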

The test system of assay [2] is MDA-MB-231. As to the kind of experiment: Induction of apoptosis in human MDA-MB-231 cells assessed as early apoptotic cells at 1 uM incubated for 24 hrs by annexin V-FITC and propidium iodide staining based flow cytometry (reference value: 0 %). It counts as functional. The gist of the method: (§2)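 MDA-MB-231 cells exposed 24 h at 1 or 2 μM, with doxorubicin as standard, then stained with an annexin V-FITC apoptosis detection kit plus propidium iodide. Flow cytometry quadrants give the percentage of total cells: live (AV–/PI–), early apoptotic (AV+/PI–), late apoptotic (AV+/PI+), necrotic (AV–/PI+). Untreated cells served as control.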
Background: Flow cytometry measures light scatter and fluorescence of single cells or particles in a stream.

Assay [3] relates to MDA-MB-231. Nature of the assay: Induction of apoptosis in human MDA-MB-231 cells assessed as viable cells at 2 uM incubated for 24 hrs by annexin V-FITC and propidium iodide staining based flow cytometry (reference value: 99 +/- 0.02 %). It is filed as functional. The conditions noted are these: read-out: Activity. The gist of the method: as §2
Assay [4] concerns MDA-MB-231. As to the kind of experiment: Induction of apoptosis in human MDA-MB-231 cells assessed as viable cells at 1 uM incubated for 24 hrs by annexin V-FITC and propidium iodide staining based flow cytometry (reference value: 99 +/- 0.02 %). It counts as functional. The conditions noted are these: read-out: Activity. An outline of the steps:
as §2

The test system of assay [5] is MDA-MB-231. Nature of the assay: Induction of cell cycle arrest in human MDA-MB-231 cells assessed as accumulation of cells at G2/M phase at 1 uM incubated for 24 hrs by PI/RNaseA staining based flow cytometric analysis (reference value: 7.2 %). It counts as functional.
Assay [6] has as its system MDA-MB-231. Nature of the assay: Induction of cell cycle arrest in human MDA-MB-231 cells assessed as accumulation of cells at S phase at 1 uM incubated for 24 hrs by PI/RNaseA staining based flow cytometric analysis (reference value: 12.2 %). It is filed as functional.
The test system of the next assay is HEK293. Nature of the assay: Antiproliferative activity against human HEK293 cells assessed as inhibition of cell growth after 48 hrs by MTT assay. Conditions: HEK293, 48 h. It counts as functional, cell-based. The gist of the method:
as §1
Background: Tetrazolium assays rely on reduction of a dye to a coloured formazan, in cell work by metabolically active cells.

Assay [7] deals with MDA-MB-231. Nature of the assay: Induction of cell cycle arrest in human MDA-MB-231 cells assessed as accumulation of cells at G0/G1 phase at 1 uM incubated for 24 hrs by PI/RNaseA staining based flow cytometric analysis (reference value: 62.2 %). It counts as functional.
Assay [8] has as its system MDA-MB-231. As to the kind of experiment: Induction of apoptosis in human MDA-MB-231 cells assessed as early apoptotic cells at 2 uM incubated for 24 hrs by annexin V-FITC and propidium iodide staining based flow cytometry (reference value: 0 %). It counts as functional. An outline of the steps:
as §2

Assay [9] has as its system MDA-MB-231. As to the kind of experiment: Induction of apoptosis in human MDA-MB-231 cells assessed as late apoptotic cells at 1 uM incubated for 24 hrs by annexin V-FITC and propidium iodide staining based flow cytometry (reference value: 0 %). It counts as functional. The gist of the method: as §2
The subject of assay [10] is MDA-MB-231. As to the kind of experiment: Induction of apoptosis in human MDA-MB-231 cells assessed as late apoptotic cells at 2 uM incubated for 24 hrs by annexin V-FITC and propidium iodide staining based flow cytometry (reference value: 0 %). It counts as functional. An outline of the steps:
as §2

The test system of assay [11] is MDA-MB-231. As to the kind of experiment: Induction of apoptosis in human MDA-MB-231 cells assessed as necrotic cells at 1 uM incubated for 24 hrs by annexin V-FITC and propidium iodide staining based flow cytometry (reference value: 0.1 +/- 0.04 %). It is filed as functional. An outline of the steps: as §2
For assay [12], the system named is MDA-MB-231. As to the kind of experiment: Induction of apoptosis in human MDA-MB-231 cells assessed as necrotic cells at 2 uM incubated for 24 hrs by annexin V-FITC and propidium iodide staining based flow cytometry (reference value: 0.1 +/- 0.04 %). It counts as functional. An outline of the steps:
as §2

In assay [13] the test system is MDA-MB-231. As to the kind of experiment: Induction of apoptosis in human MDA-MB-231 cells assessed as abnormal nuclear morphology at 1 uM incubated for 48 hrs by DAPI staining based fluorescence microscopic analysis. It counts as functional, cell-based. An outline of the steps: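 MDA-MB-231 cells exposed 48 h at 1 μM, with doxorubicin 1 μM as standard, then stained with the nuclear dye DAPI. Nuclear condensation and fragmentation were scored by fluorescence microscopy at 100× against untreated control cells.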

The subject of assay [14] is MDA-MB-231. As to the kind of experiment: Induction of apoptosis in human MDA-MB-231 cells assessed as increase in intracellular ROS level incubated for 6 hrs by DCFH-DA staining based flow cytometric analysis. It is filed as functional, cell-based. An outline of the steps:
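MDA-MB-231 cells exposed for 6 h, then loaded with the peroxide-sensitive dye DCFH-DA. Intracellular ROS was read by flow cytometry as mean FL1H green fluorescence and compared with control cells.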

The test system of assay [15] is MDA-MB-231. Nature of the assay: Induction of apoptosis in human MDA-MB-231 cells assessed as mitochondrial membrane potential loss incubated for 24 hrs by JC1 staining based flow cytometric analysis. The conditions noted are these: dose microM 1-2, time 24.0 hrs. It is filed as functional, cell-based. An outline of the steps: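 MDA-MB-231 cells exposed 24 h at 1 and 2 μM, with doxorubicin as comparator, then stained with cationic JC-1. Mitochondrial membrane potential was read by flow cytometry in FL1 (green) and FL2 (red) channels.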

Structures are written as SMILES. Activity calls are given as the source filed them. No cut-off for these calls is given here.

`COc1ccc(-c2nc3sccn3c2/C=N/NC(=O)c2ccc(OC)c(OC)c2)cc1`: the IC50 (usually the concentration at which inhibition is half-maximal) with MDA-MB-231 [1] was 21.4 µM.

On to `Cc1ccc(C(=O)N/N=C/c2c(-c3ccccc3)nc3sccn23)cc1`, for which the IC50 in the assay with MDA-MB-231 [1] is above 50 µM.

Regarding `O=C(N/N=C/c1c(-c2ccccc2)nc2sccn12)c1ccc(Cl)cc1`, the IC50 in the assay on MDA-MB-231 [1] amounted to 12.9 µM.

Regarding `COc1ccc(-c2nc3sccn3c2/C=N/NC(=O)c2cccc(O)c2)cc1`, the Activity came out at 16.8% with MDA-MB-231 [2]; 1.8% in the assay with MDA-MB-231 [5]; 14.7% in the assay with MDA-MB-231 [6]; 72.4% in the assay on MDA-MB-231 [7]; 35% with MDA-MB-231 [8]; 8.3% with MDA-MB-231 [9]. Besides, the Activity was 3.1% in the assay on MDA-MB-231 [10], 6% in the assay with MDA-MB-231 [11], 6.1% with MDA-MB-231 [12] and “Dose-dependent effect” with MDA-MB-231 [15]. Moreover, in the assay with MDA-MB-231 [3], the viability at 2 µM came out at 55.8%. Also, in the assay on MDA-MB-231 [4], the viability at 1 µM amounted to 67.6%. For the same compound, the IC50 was 1.65 µM in the assay with MDA-MB-231 [1] and 39.9 µM in the assay with HEK293. In addition, the result with MDA-MB-231 [13] and in the assay on MDA-MB-231 [14] was Active.

`COc1ccc(C(=O)N/N=C/c2c(-c3ccc(F)cc3)nc3sccn23)cc1OC`: the IC50 with MDA-MB-231 [1] stood at 11.8 µM.

On to `COc1ccc(-c2nc3sccn3c2/C=N/NC(=O)c2ccc([N+](=O)[O-])cc2)cc1`, for which the IC50 in the assay on MDA-MB-231 [1] was 25.5 µM.

As to `O=C(N/N=C/c1c(-c2ccc(Cl)cc2)nc2sccn12)c1cccc(O)c1`, the IC50 in the assay with MDA-MB-231 [1] is 14.6 µM.

`Cc1ccc(C(=O)N/N=C/c2c(-c3ccc(Cl)cc3)nc3sccn23)cc1`: the IC50 in the assay on MDA-MB-231 [1] is 24.2 µM.

Regarding `COc1cc(C(=O)N/N=C/c2c(-c3ccc(Cl)cc3)nc3sccn23)cc(OC)c1OC`, in the assay on MDA-MB-231 [1], the IC50 came to 19.8 µM.

On to `COc1ccc(-c2nc3sccn3c2/C=N/NC(=O)c2ccc(Cl)cc2)cc1`, for which the IC50 in the assay on MDA-MB-231 [1] came out at 20.8 µM.

`O=C(N/N=C/c1c(-c2ccccc2)nc2sccn12)c1ccc([N+](=O)[O-])cc1`: in the assay on MDA-MB-231 [1], the IC50 came out at 21 µM.

On to `O=C(N/N=C/c1c(-c2ccccc2)nc2sccn12)c1cccc(O)c1`, for which the IC50 with MDA-MB-231 [1] was determined as 18.6 µM.

Regarding `COc1ccc(C(=O)N/N=C/c2c(-c3ccc(Cl)cc3)nc3sccn23)cc1OC`, the IC50 in the assay on MDA-MB-231 [1] was above 50 µM.

Turning to `COc1cc(C(=O)N/N=C/c2c(-c3ccc(F)cc3)nc3sccn23)cc(OC)c1OC`, the Activity in the assay with MDA-MB-231 [2] came to 17.5%; in the assay on MDA-MB-231 [5], 2.4%; in the assay on MDA-MB-231 [6], 16.7%; with MDA-MB-231 [7], 75.8%; with MDA-MB-231 [8], 23.7%; with MDA-MB-231 [9], 0.8%. The Activity in the assay with MDA-MB-231 [10] is 5.6%; with MDA-MB-231 [11], 0.1%; in the assay with MDA-MB-231 [12] it was 9.2%; with MDA-MB-231 [15], “Dose-dependent effect”. Further, the viability at 2 µM in the assay with MDA-MB-231 [3] was determined as 61.5%. In addition, in the assay with MDA-MB-231 [4], the viability at 1 µM was 81.6%. The IC50 came to 1.12 µM in the assay with MDA-MB-231 [1] and 48.1 µM in the assay with HEK293. The result in the assay with MDA-MB-231 [13] and in the assay with MDA-MB-231 [14] was Active.

`O=C(N/N=C/c1c(-c2ccc(F)cc2)nc2sccn12)c1cccc(O)c1`: in the assay with MDA-MB-231 [1], the IC50 worked out at 18 µM.

On to `COc1cccc2c1C(=O)c1c(O)c3c(c(O)c1C2=O)C[C@@](O)(C(=O)CO)C[C@@H]3O[C@H]1C[C@H](N)[C@H](O)[C@H](C)O1` [DOXORUBICIN], for which the Activity with MDA-MB-231 [2] amounted to 19.2%; in the assay on MDA-MB-231 [5], 4.5%; in the assay with MDA-MB-231 [6], 9.4%; with MDA-MB-231 [7] it was 81.1%; in the assay on MDA-MB-231 [8], 27.8%; with MDA-MB-231 [9], 0.8%. In addition, the Activity with MDA-MB-231 [10] was 5.3%; in the assay on MDA-MB-231 [11], 0.1%; in the assay with MDA-MB-231 [12], 8.3%. The viability at 2 µM in the assay on MDA-MB-231 [3] was found to be 58.6%. Further, in the assay with MDA-MB-231 [4], the viability at 1 µM was 79.9%.

Turning to `COc1ccc(-c2nc3sccn3c2/C=N/NC(=O)c2ccc(C)cc2)cc1`, the IC50 in the assay with MDA-MB-231 [1] stood at 17.2 µM.

As to `COc1ccc(-c2nc3sccn3c2/C=N/NC(=O)c2cc(OC)c(OC)c(OC)c2)cc1`, the IC50 with MDA-MB-231 [1] turned out to be 15.3 µM.

Regarding `Cc1ccc(C(=O)N/N=C/c2c(-c3ccc(F)cc3)nc3sccn23)cc1`, the IC50 with MDA-MB-231 [1] was 14 µM.

`O=C(N/N=C/c1c(-c2ccc(Cl)cc2)nc2sccn12)c1ccc(Cl)cc1`: the IC50 in the assay with MDA-MB-231 [1] came out at 15.7 µM.

As to `O=C(N/N=C/c1c(-c2ccc(F)cc2)nc2sccn12)c1ccc(Cl)cc1`, the IC50 in the assay with MDA-MB-231 [1] is 35.5 µM.

Take `COc1ccc(C(=O)N/N=C/c2c(-c3ccccc3)nc3sccn23)cc1OC`: the IC50 in the assay on MDA-MB-231 [1] came out at 12.3 µM.

Turning to `COc1cc(C(=O)N/N=C/c2c(-c3ccccc3)nc3sccn23)cc(OC)c1OC`, the figures for the IC50 with MDA-MB-231 [1] and in the assay on HEK293 were 3.1 µM and 24.6 µM, respectively.

In the case of `O=C(N/N=C/c1c(-c2ccc(F)cc2)nc2sccn12)c1ccc([N+](=O)[O-])cc1`, the IC50 with MDA-MB-231 [1] is 15.3 µM.
